In the library only some 3.4% were active in any assay of this set; here they are far more common.
TAAR1 ag = agonists of human TAAR1 | AID 624467 | 0.99% of 360,000 active | CHO RD-HGA16 TAAR1, Fluo-8 calcium fluorescence; vehicle wells 0%, saturating PEA agonist 100% | activation, % at 3 µM | Q96RJ0;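 active = activation above the mean activation of all test compounds in the run plus 3 SD, cut at about 38% in these data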
Target sequence (Q96RJ0 whole entry, looked up): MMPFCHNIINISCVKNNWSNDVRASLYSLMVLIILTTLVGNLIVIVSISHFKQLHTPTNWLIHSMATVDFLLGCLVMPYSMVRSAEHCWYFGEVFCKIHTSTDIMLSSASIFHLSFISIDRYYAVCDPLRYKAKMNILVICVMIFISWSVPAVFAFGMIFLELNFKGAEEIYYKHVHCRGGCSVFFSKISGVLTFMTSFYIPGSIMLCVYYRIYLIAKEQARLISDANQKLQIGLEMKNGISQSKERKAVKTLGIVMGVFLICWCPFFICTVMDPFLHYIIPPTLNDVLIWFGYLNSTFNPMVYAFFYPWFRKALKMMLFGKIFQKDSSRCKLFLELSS
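test system = CHO RD-HGA16 cells carrying human TAAR1 plus Gα16 | schedule = 17-24 h seeding, 75 min 37 °C dye, 30 min RT | compound dosing = 3 µM single concentration | control set = DMSO and PEA EC100 | replicates = n 1 | signal = Fluo-8 fluorescence, 5 s baseline then 140 s kinetic read | measure = percent activation vs PEA EC100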
CHRM1 antagonist = human CHRM1 antagonism; CHO-K1 hM1, Fluo-8 calcium fluorescence, ACh EC80 antagonist; inhibition, % at 3 µM; P11229; AID 588852; 1.3% of 360,000 active;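 active = percent inhibition above its own plate's cutoff, namely the mean of that plate's compound wells plus 3 SD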;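 note: peak over basal fluorescence ratio during 140 s after agonist addition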
M1 ag = human M1 muscarinic receptor agonism; CHO-K1 hM1, Fluo-8 calcium fluorescence, agonist mode; 0% DMSO, 100% acetylcholine EC100; activation, % at 3 µM; 0.33% of 360,000 active;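 active = activation above the run's mean compound activation plus 3 SD, cut at about 16% in these data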;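 note: peak over basal fluorescence ratio within a 140 s kinetic read after compound addition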
M1 PAM = human CHRM1 positive allosteric modulation; P11229; CHO-K1 hM1, Fluo-8 calcium fluorescence, ACh EC20; 0% = ACh EC20, 100% = maximal ACh; activation, % at 3 µM; 0.088% of 360,000 active; AID 588819; in the data active = activation above about 19%, passing the limit was not always enough
TAAR1 antagonist = human TAAR1 antagonism. Q96RJ0. CHO RD-HGA16 TAAR1, Fluo-8 calcium fluorescence, antagonist. inhibition, % at 3 µM. 1.5% of 360,000 active. AID 624466;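 active = inhibition above a per-plate cutoff, the mean inhibition of test compounds on that plate plus 3 SD, cut at about 49% in these data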
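Test system – hTAAR1-expressing CHO RD-HGA16 cells, Gα16-coupled · Reagent – β-PEA at EC80 concentration, post-compound challenge · Compound dosing – 3 µM, single point · Timing – 140 s kinetic read after compound, 140 s after agonist · Detection – Fluo-8 intracellular calcium dye fluorescence, real-time kinetic reads · Control set – DMSO and EC80 PEA controls · Repeats – n of 1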
Large screens that a line does not name were inactive.

CCCc1c(C(=O)N/N=C/c2ccc(C)o2)nnn1-c1nonc1N	none
COc1ccc(NS(=O)(=O)c2ccc(C(=O)N(C)Cc3ccc(C)o3)cc2)cc1	TAAR1 ag 49, M1 ag 20
COc1ccc(N(CC(=O)N2CCc3ccccc3C2)S(C)(=O)=O)cc1	TAAR1 ag 42
COc1ccccc1-c1nc2c(c(SCC(=O)N3CCCCC3)n1)Cc1c(CO)cnc(C)c1O2	TAAR1 antagonist 54
COc1ccc(C2=Nc3ccccc3N(C(=O)c3cccnc3)C2C(=O)NC(C)(C)C)cc1 (stereo unspecified)	none (no result: CHRM1 antagonist, M1 ag, M1 PAM)
Cc1ccc(C)c(CN2CCC(CNC(=O)Nc3ccc(F)c(Cl)c3)CC2)c1	TAAR1 ag 38
C/C=C(\C)C(=O)OC1[C@H](OC(C)=O)C2(CO)C(CC1(C)C)C1=CCC3C4(C)CCC(O[C@@H]5O[C@H](C(=O)O)[C@@H](O[C@@H]6O[C@H](CO)[C@@H](O)[C@H](O)[C@H]6O)[C@H](O)[C@H]5O[C@H]5O[C@H](CO)[C@@H](O)[C@H](O)[C@H]5O)[C@](C)(CO)C4CCC3(C)[C@]1(C)C[C@H]2O (stereo partly specified)	CHRM1 antagonist 104, M1 ag 93 (no result: TAAR1 ag, TAAR1 antagonist)
Cn1c(C(=O)NCCCN2CCc3ccccc3C2)cc2c(=O)n(C)c3ccccc3c21	CHRM1 antagonist 34
CC(Cc1ccccc1)NC(=O)C1CCCNC1=O (stereo unspecified)	none
COc1ccc(C(=O)NCCNc2nc3cc(C)cc(C)c3cc2C#N)nc1	none (no result: CHRM1 antagonist, M1 ag, M1 PAM)
Cc1onc(-c2c(Cl)cccc2Cl)c1C(=O)N1CCc2ccccc21	CHRM1 antagonist 68
COc1cc(/C=C/C(=O)c2ccc3c(c2)OCO3)cc(Cl)c1O	TAAR1 ag 56.4, CHRM1 antagonist 34.7, M1 ag 47.5
S=c1sc2c(Cl)ncnc2n1-c1ccccc1	TAAR1 antagonist 54
Cc1c(NC(=O)c2cc(-c3cccs3)nc3ccccc23)c(=O)n(-c2ccccc2)n1C	none
COc1ccc(CCNC(=O)CSc2nc3[nH]ncc3c(=O)n2-c2ccc(Br)cc2)cc1OC	M1 ag 25
COC(=O)c1cc2c(c3c4ccccc4n(S(=O)(=O)c4cccc(C)c4)c13)C(=O)N(C)C2	none (no result: CHRM1 antagonist, M1 ag, M1 PAM)
COc1ccc2c(c1)[nH]c1c(=O)n(Cc3ccco3)cnc12	TAAR1 ag 47
CN1CCN(c2ccc([N+](=O)[O-])cc2C(=O)c2ccc(Br)cc2)CC1	CHRM1 antagonist 21
CCc1nc2ccc(C(=O)Nc3cccc(OC)c3)cn2c1N(C)CCCc1ccccc1	none
CCOC(=O)N[C@H](C(=O)N1CCC[C@H]1C(=O)NCc1ccccc1)C(C)C	none (no result: CHRM1 antagonist, M1 ag, M1 PAM)
COc1cccc(S(=O)(=O)NCc2ccc(C(=O)Nc3cccc(Cl)c3)cc2)c1	TAAR1 antagonist 50.3
CCc1nc2ccc(C(=O)Nc3ccc(C(=O)N(C)C)cc3)cn2c1N(C)CCCc1ccccc1	CHRM1 antagonist 39
CC1CCN(CCc2nc3cc(NC(=O)C(C)C)ccc3n2C)CC1	CHRM1 antagonist 88
COc1ccc(OC)c(CNc2ncc(-c3cccc([N+](=O)[O-])c3)n2C)c1	CHRM1 antagonist 45
CCOC(=O)C1=C(N)N2C(=O)C(C)SC2=C(C(=O)OC)C1c1ccccc1OC (stereo unspecified)	TAAR1 ag 37
COc1cc(S(=O)(=O)N2CCN(C(=O)c3ccco3)CC2)c(OC)cc1C	CHRM1 antagonist 78
Cc1cc(/C=N/NC(=O)c2cc3ccccc3o2)c(C)n1C	TAAR1 antagonist 54
O=C(NCCCCc1ccccc1)c1cccc(NC(=O)C2CCC2)c1	none
Cn1c(=Nc2ccc(N3CCOCC3)cc2)ccc2ccccc21	CHRM1 antagonist 48
Cc1cc(C)n2c(NC3CCCCC3)c(-c3cccnc3)nc2n1	none (no result: CHRM1 antagonist, M1 ag, M1 PAM)
CC(C)c1onc(C(=O)N(C)Cc2ccccc2)c1[N+](=O)[O-]	none
O=C(/C=C/c1ccccc1)c1cc(Br)ccc(=O)c1O	TAAR1 ag 41.4, TAAR1 antagonist 54.1
CCOC(=O)C1C(c2ccc([N+](=O)[O-])cc2)C2C(=O)NN=C2CC1(C)O (stereo unspecified)	none
COc1ccc(CN2C(=O)C(CC(=O)NCCCCc3ccccc3)CC(C(=O)N(C)C)=C2C)cc1 (stereo unspecified)	M1 ag 53
COC(=O)[C@H](CCSC)NC(=O)NCCC1=CCCCC1	none
Cc1ccc(S(=O)(=O)N(C)C)cc1NC(=O)COc1ccccc1C(=O)Nc1ccccc1	TAAR1 antagonist 55
CCCCNC(=O)c1c(N)[nH]c(C(=O)c2ccccc2)c1-c1ccccn1	none (no result: CHRM1 antagonist, M1 ag, M1 PAM)
COCc1cc(N2CCN(C(=O)OC(C)(C)C)C[C@@H]2C)ccc1N1CC[C@H](O)C1	none (no result: CHRM1 antagonist, M1 ag, M1 PAM)
O=C(O)c1ccccc1C(=O)c1ccc(N2CCCC2)c([N+](=O)[O-])c1	none
O=C(NCC1CCCO1)c1cc2c([nH]c3ccccc32)c(-c2cccc(Cl)c2)n1 (stereo unspecified)	CHRM1 antagonist 35 (no result: TAAR1 ag, TAAR1 antagonist)
COC(=O)c1c(C)[nH]c(C(=O)OC(C)C(=O)N2CCOCC2)c1C (stereo unspecified)	none
CCN(CC)CCNC(C(=O)Nc1cccc(C(C)=O)c1)c1ccccc1 (stereo unspecified)	CHRM1 antagonist 84
O=C(COc1ccc(Cl)cc1Cl)NNC(=S)NC(=O)c1ccco1	none
Nc1c(C(=O)Nc2nccs2)sc2nc(-c3cccs3)cc(C(F)(F)F)c12	CHRM1 antagonist 36.8, M1 ag 28.4
N#Cc1nc(-c2cccs2)oc1NCc1ccccc1	none
CCCC[C@@H]1CNC(=O)C(=O)N1CCc1cc(C(F)(F)F)cc(C(F)(F)F)c1	none
CC(C)C[C@@H]1COc2cccc(N3CCCCC3)c2S(=O)(=O)N1	none (no result: CHRM1 antagonist, M1 ag, M1 PAM)

Compound activity deposited in PubChem BioAssay by The Scripps Research Institute Molecular Screening Center.
